Results from ChEMBL document CHEMBL4265908, “Structure-activity and structure-property relationships of novel Nrf2 activators with a 1,2,4-oxadiazole core and their therapeutic effects on acetaminophen (APAP)-induced acute liver injury” (Eur J Med Chem, 2018).
In brackets after ≈: the same amount, converted by molar mass. Activity calls are given as the source filed them. No cut-off for these calls is given here.

Target: T1, Nuclear factor erythroid 2-related factor 2 (Homo sapiens) (UniProt Q16236)
T1 sequence (whole entry): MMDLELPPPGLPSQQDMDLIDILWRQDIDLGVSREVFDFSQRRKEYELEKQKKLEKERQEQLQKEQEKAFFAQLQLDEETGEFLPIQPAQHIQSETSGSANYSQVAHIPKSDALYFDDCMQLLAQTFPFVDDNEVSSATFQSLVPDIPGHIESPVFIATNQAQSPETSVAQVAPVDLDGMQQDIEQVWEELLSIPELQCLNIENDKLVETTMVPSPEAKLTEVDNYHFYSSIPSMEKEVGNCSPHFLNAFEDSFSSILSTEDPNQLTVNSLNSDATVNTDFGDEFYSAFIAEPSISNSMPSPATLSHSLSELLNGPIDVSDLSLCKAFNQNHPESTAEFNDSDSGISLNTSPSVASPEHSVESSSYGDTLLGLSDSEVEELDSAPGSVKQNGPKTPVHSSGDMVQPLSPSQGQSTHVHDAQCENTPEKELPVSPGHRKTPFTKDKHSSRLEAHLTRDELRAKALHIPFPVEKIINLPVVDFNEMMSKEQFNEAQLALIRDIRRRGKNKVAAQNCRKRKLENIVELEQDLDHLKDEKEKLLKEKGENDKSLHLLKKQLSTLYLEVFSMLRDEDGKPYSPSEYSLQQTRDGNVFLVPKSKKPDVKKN
Assay: Activation of Nrf2 in human HepG2-ARE-C8 cells assessed as induction of ARE-mediated luciferase activity at 0.01 uM after 24 hrs by luciferase reporter gene assay relative to control
Type: cell-based
Conditions: not given
How it was run: (§1)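 HepG2-ARE-C8 cells stably carrying ARE-luciferase, grown in DMEM with 10% FBS at 37 °C and 5% CO2. Seeded at 5 × 10^4 cells/well, left overnight, then given compound diluted from a 10 mM DMSO stock for 24 h. Cells lysed and luciferase read as RLU. Inductivity = (RLUtest − RLUblank)/(RLUcontrol − RLUblank), with DMSO as control. Mean ± SEM of three experiments.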

Activity	SMILES
1.42	Fc1ccc(-c2noc(-c3ccc(F)c(F)c3)n2)cc1F
1.46	Fc1ccc(-c2nc(-c3ccc4nc[nH]c4c3)no2)cc1F
1.01	Fc1ccc(-c2nc(-c3ccc4nc[nH]c4c3)no2)c(Br)c1
1.15	Fc1ccc(-c2nc(-c3ncccc3F)no2)cc1F
0.65	Fc1ccc(-c2nc(-c3ccccn3)no2)cc1F
2.01	Fc1ccccc1-c1nc(-c2ccc3nc[nH]c3c2)no1

System: HepG2
Assay: Cytotoxicity against human HepG2 cells at 80 uM after 24 hrs by MTT assay
Type: cell-based
Conditions: hepg2, 24 h

SMILES	Activity
Fc1ccc(-c2noc(-c3ccc(F)c(F)c3)n2)cc1F	Non-Toxic
Fc1ccc(-c2nc(-c3ccc4nc[nH]c4c3)no2)cc1F	Non-Toxic
Fc1ccc(-c2nc(-c3ccc4nc[nH]c4c3)no2)c(Br)c1	Non-Toxic
Fc1ccc(-c2nc(-c3ncccc3F)no2)cc1F	Non-Toxic
Fc1ccc(-c2nc(-c3ccccn3)no2)cc1F	Non-Toxic
Fc1ccccc1-c1nc(-c2ccc3nc[nH]c3c2)no1	Non-Toxic

Target: T1, Nuclear factor erythroid 2-related factor 2 (Homo sapiens)
Assay: Activation of Nrf2 in human HepG2-ARE-C8 cells assessed as induction of ARE-mediated luciferase activity at 0.1 uM after 24 hrs by luciferase reporter gene assay relative to control
Type: cell-based
Conditions: not given
How it was run: as §1

Activity	SMILES
1.36	Fc1ccc(-c2noc(-c3ccc(F)c(F)c3)n2)cc1F
6.21	Fc1ccc(-c2nc(-c3ccc4nc[nH]c4c3)no2)cc1F
2.65	Fc1ccc(-c2nc(-c3ccc4nc[nH]c4c3)no2)c(Br)c1
1.25	Fc1ccc(-c2nc(-c3ncccc3F)no2)cc1F
0.83	Fc1ccc(-c2nc(-c3ccccn3)no2)cc1F
4.51	Fc1ccccc1-c1nc(-c2ccc3nc[nH]c3c2)no1

Target: T1, Nuclear factor erythroid 2-related factor 2 (Homo sapiens)
Assay: Activation of Nrf2 in human HepG2-ARE-C8 cells assessed as induction of ARE-mediated luciferase activity at 1 uM after 24 hrs by luciferase reporter gene assay relative to control
Type: cell-based
Conditions: not given
How it was run: as §1

Activity	SMILES
1.73	Fc1ccc(-c2noc(-c3ccc(F)c(F)c3)n2)cc1F
12.3	Fc1ccc(-c2nc(-c3ccc4nc[nH]c4c3)no2)cc1F
4.18	Fc1ccc(-c2nc(-c3ccc4nc[nH]c4c3)no2)c(Br)c1
1.56	Fc1ccc(-c2nc(-c3ncccc3F)no2)cc1F
1.05	Fc1ccc(-c2nc(-c3ccccn3)no2)cc1F
12	Fc1ccccc1-c1nc(-c2ccc3nc[nH]c3c2)no1

Target: T1, Nuclear factor erythroid 2-related factor 2 (Homo sapiens)
Assay: Activation of Nrf2 in human HepG2-ARE-C8 cells assessed as induction of ARE-mediated luciferase activity at 20 uM after 24 hrs by luciferase reporter gene assay relative to control
Type: cell-based
Conditions: not given
How it was run: as §1

Activity	SMILES
1.41	CC(C)(C)c1cc(O)ccc1O [E319]
1.73	Fc1ccc(-c2noc(-c3ccc(F)c(F)c3)n2)cc1F
24	Fc1ccc(-c2nc(-c3ccc4nc[nH]c4c3)no2)cc1F
12.1	Fc1ccc(-c2nc(-c3ccc4nc[nH]c4c3)no2)c(Br)c1
1.75	Fc1ccc(-c2nc(-c3ncccc3F)no2)cc1F
1.31	Fc1ccc(-c2nc(-c3ccccn3)no2)cc1F
12.7	Fc1ccccc1-c1nc(-c2ccc3nc[nH]c3c2)no1

Target: T1, Nuclear factor erythroid 2-related factor 2 (Homo sapiens)
Assay: Activation of Nrf2 in human HepG2-ARE-C8 cells assessed as induction of ARE-mediated luciferase activity at 40 uM after 24 hrs by luciferase reporter gene assay relative to control
Type: cell-based
Conditions: not given
How it was run: as §1

Activity	SMILES
2.14	CC(C)(C)c1cc(O)ccc1O [E319]
2.68	Fc1ccc(-c2noc(-c3ccc(F)c(F)c3)n2)cc1F
42.6	Fc1ccc(-c2nc(-c3ccc4nc[nH]c4c3)no2)cc1F
21.6	Fc1ccc(-c2nc(-c3ccc4nc[nH]c4c3)no2)c(Br)c1
2.52	Fc1ccc(-c2nc(-c3ncccc3F)no2)cc1F
1.32	Fc1ccc(-c2nc(-c3ccccn3)no2)cc1F
15	Fc1ccccc1-c1nc(-c2ccc3nc[nH]c3c2)no1

Target: T1, Nuclear factor erythroid 2-related factor 2 (Homo sapiens)
Assay: Activation of Nrf2 in human HepG2-ARE-C8 cells assessed as induction of ARE-mediated luciferase activity at 80 uM after 24 hrs by luciferase reporter gene assay relative to control
Type: cell-based
Conditions: not given
How it was run: as §1

Activity	SMILES
5.27	CC(C)(C)c1cc(O)ccc1O [E319]
2.56	Fc1ccc(-c2noc(-c3ccc(F)c(F)c3)n2)cc1F
49.9	Fc1ccc(-c2nc(-c3ccc4nc[nH]c4c3)no2)cc1F
25.1	Fc1ccc(-c2nc(-c3ccc4nc[nH]c4c3)no2)c(Br)c1
2.95	Fc1ccc(-c2nc(-c3ncccc3F)no2)cc1F
2.55	Fc1ccc(-c2nc(-c3ccccn3)no2)cc1F
19.1	Fc1ccccc1-c1nc(-c2ccc3nc[nH]c3c2)no1

System: L02
Assay: Cytotoxicity against human LO2 cells up to 160 uM after 24 hrs by MTT assay
Type: cell-based
Conditions: l02, 24 h
How it was run: (§2)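 LO2 cells plated for 12 h, then treated for 24 h with 0, 0.2, 2, 20, 40, 80 or 160 μM compound diluted in medium from a DMSO stock. MTT (5 mg/mL stock) added for 4 h, formazan dissolved in DMSO, A570 read. Viability computed from OD relative to DMSO control and blank. Mean ± SD of three experiments.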

SMILES	Activity
CC(C)(C)c1cc(O)ccc1O [E319]	<= 7%

System: L02
Assay: Cytotoxicity against human LO2 cells at 160 uM after 24 hrs by MTT assay
Type: cell-based
Conditions: l02, 24 h
How it was run: as §2

SMILES	Activity
Fc1ccc(-c2nc(-c3ccc4nc[nH]c4c3)no2)cc1F	<= 20%

Target: T1, Nuclear factor erythroid 2-related factor 2 (Homo sapiens)
Assay: Activation of Nrf2 in human HepG2-ARE-C8 cells assessed as induction of ARE-mediated luciferase activity at 0.02 uM after 24 hrs by luciferase reporter gene assay relative to control
Type: cell-based
Conditions: not given

Activity	SMILES
1.18	CC(C)(C)c1cc(O)ccc1O [E319]

Target: T1, Nuclear factor erythroid 2-related factor 2 (Homo sapiens)
Assay: Activation of Nrf2 in human HepG2-ARE-C8 cells assessed as induction of ARE-mediated luciferase activity at 0.2 uM after 24 hrs by luciferase reporter gene assay relative to control
Type: cell-based
Conditions: not given

Activity	SMILES
1.25	CC(C)(C)c1cc(O)ccc1O [E319]

Target: T1, Nuclear factor erythroid 2-related factor 2 (Homo sapiens)
Assay: Activation of Nrf2 in human HepG2-ARE-C8 cells assessed as induction of ARE-mediated luciferase activity at 2 uM after 24 hrs by luciferase reporter gene assay relative to control
Type: cell-based
Conditions: not given

Activity	SMILES
1.24	CC(C)(C)c1cc(O)ccc1O [E319]

System: L02
Assay: Hepatoprotective activity against APAP-induced cell injury in human LO2 cells assessed as increase in cell viability at 20 uM pretreated for 24 hrs followed by APAP treatment measured after 24 hrs by MTT assay
Type: functional
Conditions: not given
How it was run: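 LO2 cells plated for 12 h and pretreated for 24 h with 5, 10 or 20 μM compound. One arm was first transfected with 50 nM Nrf2 siRNA before receiving 20 μM compound. Medium then replaced with medium containing 8 mM APAP for 24 h. Viability by MTT at A570. Mean ± SD of three experiments.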

SMILES	Activity
CC(C)(C)c1cc(O)ccc1O [E319]	Active

System: not listed separately
Assay: Lipophilicity, log D of the compound at pH 7.4 by potentiometric titration method
Type: physicochemical
Conditions: buffer
How it was run: (§3)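 Intrinsic aqueous solubility and logD at pH 7.4 determined by Avdeef-Bucher potentiometric titration on a pION Gemini Profiler.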

logD	SMILES
3.3	Fc1ccc(-c2nc(-c3ccc4nc[nH]c4c3)no2)cc1F

System: not listed separately
Assay: Intrinsic aqueous solubility of the compound by potentiometric titration method
Type: physicochemical
Conditions: not given
How it was run: as §3

solubility	SMILES
99 µM (≈ 29.5 µg/mL)	Fc1ccc(-c2nc(-c3ccc4nc[nH]c4c3)no2)cc1F
